Results: ChEMBL document CHEMBL1914355, “Discovery of new orally active prostaglandin D2 receptor antagonists” (Bioorg Med Chem, 2011)
In brackets after ≈: the same amount, converted by molar mass.

Tests used:
[1] = molecular target: Prostacyclin receptor (Homo sapiens, UniProt P43119); experiment: Displacement of [3H]Iloprost from human prostanoid IP receptor expressed in CHO cells after 30 mins by liquid scintillation counting; type: cell-based
In short: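 Membranes from CHO cells stably expressing hIP were incubated with 5.0 nM [³H]iloprost and graded compound concentrations in 50 mM Tris-HCl (1 mM EDTA, 10 mM MgCl₂, pH 7.5) for 30 min at room temperature. Filters (GF/B) were washed with ice-cold Tris/NaCl pH 7.5, dried 60 min at 60 °C, and counted. Nonspecific binding used excess unlabeled iloprost. Ki = IC50/(1+[L]/Kd).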

[2] = molecular target: T1, Prostaglandin D2 receptor (Mus musculus, UniProt P70263); experiment: Antagonist activity at mouse prostanoid DP receptor expressed in CHO cells assessed as inhibition of PGD2-induced intracellular cAMP production after 10 mins by enzyme immunoassay; type: functional, cell-based
T1 sequence (P70263 whole entry): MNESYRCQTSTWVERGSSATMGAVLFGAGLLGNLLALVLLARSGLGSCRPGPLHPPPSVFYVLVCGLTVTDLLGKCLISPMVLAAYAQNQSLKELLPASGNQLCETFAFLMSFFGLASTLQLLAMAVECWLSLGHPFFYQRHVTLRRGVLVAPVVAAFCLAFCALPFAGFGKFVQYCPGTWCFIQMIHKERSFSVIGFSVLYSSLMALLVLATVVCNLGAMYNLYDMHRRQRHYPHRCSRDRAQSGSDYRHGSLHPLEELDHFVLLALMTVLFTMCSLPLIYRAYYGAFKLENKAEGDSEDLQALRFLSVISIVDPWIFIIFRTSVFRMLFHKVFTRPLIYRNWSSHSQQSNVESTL
In short: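 CHO cells expressing mDP seeded at 1 × 10⁵ cells/well and grown 2 days. They were rinsed and preincubated ~10 min at 37 °C in MEM with 2 µM diclofenac, then ~10 min in assay medium (MEM, 0.1% BSA, 1 mM IBMX, 2 µM diclofenac). Compound plus 10 nM PGD₂ was added for 10 min at 37 °C. TCA stop, tri-n-octylamine/chloroform extraction, cAMP by EIA. IC50 taken from % of maximal cAMP rise without compound.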

[3] = molecular target: T2, Prostaglandin D2 receptor (Homo sapiens, UniProt Q13258); experiment: Antagonist activity at prostanoid DP receptor in human platelet rich plasma assessed as inhibition of PGD2-induced intracellular cAMP production after 10 mins by enzyme immunoassay; type: functional, cell-based; conditions: in the assay text read “after 15 mins” for “after 10 mins”
T2 sequence (Q13258 whole entry): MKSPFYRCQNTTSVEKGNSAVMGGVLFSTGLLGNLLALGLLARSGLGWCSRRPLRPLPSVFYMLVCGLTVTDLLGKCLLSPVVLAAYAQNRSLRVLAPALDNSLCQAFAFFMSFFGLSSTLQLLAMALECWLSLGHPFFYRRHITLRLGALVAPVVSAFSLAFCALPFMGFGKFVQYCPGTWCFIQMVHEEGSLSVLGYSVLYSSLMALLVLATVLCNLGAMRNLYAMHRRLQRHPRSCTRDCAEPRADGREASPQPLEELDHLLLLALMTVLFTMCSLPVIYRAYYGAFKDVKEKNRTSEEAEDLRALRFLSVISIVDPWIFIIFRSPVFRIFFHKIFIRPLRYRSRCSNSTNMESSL
In short: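 Human PRP with EDTA (~10 mmol/L) was spun at 1500 G for 15 min. Platelets were resuspended in PPP at 5.0 × 10⁵/µL with IBMX (8 mmol/L final) and an EP3 antagonist, then held 5 min at 37 °C. Compound was added for 10 min at 37 °C, then PGD₂ (3 µmol/L final) for 15 min. TCA stop, tri-n-octylamine extraction, cAMP EIA. IC50 derived from inhibition ratio.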

[4] = Kinetic solubility of the compound; type: physicochemical; conditions: read-out: Kinetic_solubility
[5] = molecular target: T1, Prostaglandin D2 receptor; experiment: Displacement of [3H]-PGD2 from mouse DP receptor expressed in CHO cells after 20 mins by liquid scintillation counting; type: cell-based
In short: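 CHO-mDP membranes were incubated with 2.5 nM [³H]PGD₂ and graded compound concentrations in 25 mM HEPES-NaOH (1 mM EDTA, 5 mM MgCl₂, 10 mM MnCl₂, pH 7.4) for 20 min at room temperature. Bound ligand was collected on GF/B filters and washed with ice-cold Tris/NaCl/0.01% BSA, pH 7.4. Nonspecific binding was defined with excess unlabeled PGD₂. IC50 came from the regression curve; Ki = IC50/(1+[L]/Kd).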

[6] = test system: Cavia porcellus; experiment: Inhibition of PGD2-induced vascular permeability in Hartley guinea pig conjunctiva at 0.1 mg/kg, po administered 1 hr before antigen challenge measured after 30 mins; type: functional
In short: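 Guinea pigs (n = 8) were dosed orally 1 h before topical PGD₂ challenge (20 µL/eye). 5% Evans blue (1 mL/kg iv) was given immediately after challenge. After 30 min the conjunctiva was excised and dye extracted in DMF at 37 °C, with absorbance read at 620 nm. Dunnett's test versus control.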

[7] = AUC (0 to infinity) in rat at 1 mg/kg, po administered as single dose; type: ADME, organism-based; parameters: time infinity, dose 1 mg/kg, route oral; conditions: plasma
In short: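 Fasted male rats (n = 3) given a single oral dose of 1 mg/kg in 0.5% MC. Heparinized jugular vein blood sampled pre-dose and at 15, 30 min and 1, 2, 4, 6, 8, 24 h. Plasma separated by centrifugation at 4 °C and kept at -80 °C. AUC derived from the plasma concentration–time profile.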

[8] = AUC (0 to infinity) in rat at 1 mg/kg, iv administered as single dose; type: ADME, organism-based; parameters: time infinity, dose 1 mg/kg, route intravenous; conditions: plasma
In short: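 Single IV dose of 1 mg/kg to fasted male rats (n = 3). Vehicle: 30% HP-b-CD containing 5% DMSO with NaHCO3 (1 eq). Jugular vein blood taken in heparinized syringe pre-dose and at 5, 15, 30 min and 1, 2, 4, 6, 8, 24 h. Plasma obtained by centrifugation at 4 °C and stored at -80 °C. AUC derived from the plasma concentration–time course.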

[9] = Cmax in rat at 1 mg/kg, po administered as single dose; type: ADME, organism-based; parameters: dose 1 mg/kg, route oral; conditions: in vivo
In short: (§1)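 Fasted male rats (n = 3) received a single oral 1 mg/kg dose in 0.5% methylcellulose. Jugular blood was drawn into heparin before dosing and at 15, 30 min and 1, 2, 4, 6, 8, 24 h. Plasma was separated at 4 °C. Parameters came from the plasma concentration-time course.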

[10] = Total clearance in rat at 1 mg/kg, iv administered as single dose; type: ADME, organism-based; parameters: dose 1 mg/kg, route intravenous; conditions: in vivo
In short: (§2)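 Fasted male rats (n = 3) received a single 1 mg/kg iv dose in 30% HP-β-CD with 5% DMSO and 1 eq NaHCO₃. Jugular blood was drawn into heparin before dosing and at 5, 15, 30 min and 1, 2, 4, 6, 8, 24 h. Plasma was obtained by centrifugation at 4 °C. Parameters came from the plasma concentration-time course.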

[11] = Half life in rat at 1 mg/kg, iv administered as single dose; type: ADME, organism-based; parameters: dose 1 mg/kg, route intravenous; conditions: in vivo; in short: as §2
[12] = Half life in rat at 1 mg/kg, po administered as single dose; type: ADME, organism-based; parameters: dose 1 mg/kg, route oral; conditions: in vivo; in short: as §1
[13] = Volume of distribution at steady state in rat at 1 mg/kg, iv administered as single dose; type: ADME, organism-based; parameters: dose 1 mg/kg, route intravenous; conditions: in vivo, read-out: Vdss; in short: as §2
[14] = Oral bioavailability in rat at 1 mg/kg administered as single dose; type: ADME, organism-based; conditions: in vivo
In short: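 Fasted male rats (n = 3) were given 1 mg/kg orally in 0.5% methylcellulose and 1 mg/kg iv in 30% HP-β-CD/5% DMSO/NaHCO₃, each as a single dose. Plasma from serial jugular samples was analysed. Bioavailability was derived from oral versus iv exposure, corrected for dose (D_po, D_iv).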

[15] = test system: Cavia porcellus; experiment: Inhibition of OVA-induced vascular permeability in Hartley guinea pig conjunctiva at 1 mg/kg, po administered 1 hr before antigen challenge measured after 30 mins; type: functional
In short: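 Male Hartley guinea pigs were sensitized ip with OVA (1 mg) plus inactivated B. pertussis. Two weeks later they were challenged topically with OVA (1%, 20 µL/eye), followed at once by Evans blue (20 mg/kg iv). Compound was given orally 1 h before challenge (n = 7). After 30 min the conjunctiva was removed, dye was extracted in DMF at 37 °C, and A620 was read against a standard curve. Dunnett's test was used.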

[16] = Cmax in rat at 1 mg/kg, po administered as single dose; conditions: in vivo

Sequence of Prostacyclin receptor (P43119 whole entry): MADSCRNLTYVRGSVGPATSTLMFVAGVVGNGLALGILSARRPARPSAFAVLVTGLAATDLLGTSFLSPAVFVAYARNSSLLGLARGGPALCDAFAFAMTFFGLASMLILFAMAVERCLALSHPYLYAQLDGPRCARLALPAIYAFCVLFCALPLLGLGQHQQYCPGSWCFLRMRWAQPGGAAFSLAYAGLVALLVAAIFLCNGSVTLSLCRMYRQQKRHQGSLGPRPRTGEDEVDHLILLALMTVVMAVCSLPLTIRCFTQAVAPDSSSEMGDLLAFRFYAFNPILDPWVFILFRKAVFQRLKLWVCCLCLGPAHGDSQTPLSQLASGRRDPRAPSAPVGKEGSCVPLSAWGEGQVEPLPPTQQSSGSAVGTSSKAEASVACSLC

SMILES	Ki [1] [nM]	IC50 [2] [nM]	further results
Cc1ccc2c(c1)[C@H](COc1cc(C)c(C(=O)Nc3cc(CC(=O)O)ccc3Cl)c(C)c1)CO2	> 10000	24	
Cc1cc(OC[C@@H]2CN(C)c3ccccc3O2)ccc1C(=O)Nc1cc(CC(=O)O)ccc1F	> 10000		
CN1C[C@@H](COc2ccc(C(=O)Nc3cc(C(C)(C)C(=O)O)ccc3Cl)c(Cl)c2)Oc2ccccc21	3300	7	IC50 [3]: 280 nM; solubility kinetic [4]: 139 µg/mL (≈ 263 µM)
CN1C[C@@H](COc2ccc(C(=O)Nc3cc(C(F)(F)C(=O)O)ccc3Cl)c(Cl)c2)Oc2ccccc21	520	14	
CN1C[C@@H](COc2ccc(C(=O)n3ccc4c(CC(=O)O)cccc43)cc2)Oc2ccccc21	2500		Ki [5]: 1700 nM
CN1C[C@@H](COc2ccc(C(=O)Nc3cc(CC(=O)O)ccc3Cl)c(Cl)c2)Oc2ccccc21			IC50 [3]: > 50 nM
Cc1cc(OC[C@@H]2CN(C)c3ccccc3O2)ccc1C(=O)Nc1cc(CC(=O)O)ccc1Cl	1800		solubility kinetic [4]: 129 µg/mL (≈ 268 µM)
Cc1c(OC[C@@H]2CN(C)c3ccccc3O2)ccc(C(=O)Nc2cc(CC(=O)O)ccc2Cl)c1C	3500	54	Ki [5]: 28 nM
CN1C[C@@H](COc2ccc(C(=O)Nc3cccc(CC(=O)O)c3)c(Cl)c2)Oc2ccccc21	2700		
Cc1cc(OCC2Oc3ccccc3O2)cc(C)c1C(=O)Nc1cc(CC(=O)O)ccc1Cl	> 10000	27	
Cc1cc(OC[C@@H]2COc3ccccc32)cc(C)c1C(=O)Nc1cc(CC(=O)O)ccc1Cl	> 10000	1.5	
Cc1c(OC[C@@H]2CN(C)c3ccccc3O2)ccc(C(=O)Nc2cccc(CC(=O)O)c2)c1C	> 10000	22	
Cc1cc2c(CC(=O)O)cccc2n1C(=O)c1ccc(OC[C@@H]2CN(C)c3ccccc3O2)cc1			IC50 [3]: 57 nM; solubility kinetic [4]: 8.2 µg/mL (≈ 17.4 µM); inhibition in vivo at 0.1 mg/kg [6]: 67%
Cc1cc(C(=O)Nc2cc(C3(C(=O)O)CC3)ccc2Cl)c(C)cc1OC[C@@H]1CN(C)c2ccccc2O1	1700	26	IC50 [3]: 19 nM
Cc1cc(C(=O)Nc2cc(C(C)(C)C(=O)O)ccc2Cl)c(C)cc1OC[C@@H]1CN(C)c2ccccc2O1	3300	43	IC50 [3]: 32 nM
Cc1cc(C(=O)Nc2cccc(CC(=O)O)c2)c(C)cc1OC[C@@H]1CN(C)c2ccccc2O1	> 10000	28	

More lines, main results first:

Ki [1] [nM]	IC50 [2] [nM]	SMILES	further results
> 10000	1	Cc1cc(OC[C@@H]2CN(C)c3ccccc3O2)cc(C)c1C(=O)Nc1cc(C2(C(=O)O)CC2)ccc1Cl	solubility kinetic [4]: 321 µg/mL (≈ 616 µM)
1800	5.1	Cc1cc(C(=O)Nc2cc(CC(=O)O)ccc2Cl)c(C)cc1OC[C@@H]1CN(C)c2ccccc2O1	solubility kinetic [4]: 17 µg/mL (≈ 34.3 µM)
> 10000	0.7	Cc1cc(OC[C@@H]2CN(C)c3ccccc3O2)cc(C)c1C(=O)Nc1cc(C(C)(C)C(=O)O)ccc1Cl	IC50 [3]: 8.1 nM; solubility kinetic [4]: 490 µg/mL (≈ 937 µM); inhibition in vivo at 0.1 mg/kg [6]: 58%; AUC(0-inf) [7]: 8280 ng·h/mL; AUC(0-inf) [8]: 9520 ng·h/mL; Cmax [9]: 1670 ng/mL; clearance [10]: 1.8 mL/min/kg; half-life [11]: 6.5 h; half-life [12]: 5.6 h; Vd [13]: 0.669 L/kg; bioavailability [14]: 87%
5200	12	Cc1ccc(CC(=O)O)cc1NC(=O)c1ccc(OC[C@@H]2CN(C)c3ccccc3O2)c(C)c1C	
> 10000	14	Cc1cc(OC[C@@H]2Cc3ccccc3O2)cc(C)c1C(=O)Nc1cc(CC(=O)O)ccc1Cl	
> 10000	3.5	Cc1cc(OC[C@@H]2CN(C)c3ccccc3O2)cc(C)c1C(=O)Nc1cccc(CC(=O)O)c1	
> 10000	7.6	Cc1cc(OC[C@@H]2CN(C)c3ccccc3O2)cc(C)c1C(=O)Nc1cc(CC(=O)O)ccc1Cl	Ki [5]: 6.4 nM; IC50 [3]: 4.4 nM; solubility kinetic [4]: 407 µg/mL (≈ 822 µM); inhibition in vivo at 0.1 mg/kg [6]: 55%; inhibition in vivo at 1 mg/kg [15]: 46%; AUC(0-inf) [7]: 8120 ng·h/mL; AUC(0-inf) [8]: 11300 ng·h/mL; clearance [10]: 1.6 mL/min/kg; half-life [11]: 6.2 h; half-life [12]: 5.8 h; Vd [13]: 0.622 L/kg; bioavailability [14]: 72%; Cmax [16]: 930 ng/mL
> 10000	4.8	Cc1ccc(CC(=O)O)cc1NC(=O)c1c(C)cc(OC[C@@H]2CN(C)c3ccccc3O2)cc1C	
> 10000	4.3	Cc1cc(OC[C@@H]2COc3ccccc3O2)cc(C)c1C(=O)Nc1cc(CC(=O)O)ccc1Cl	
1400		Cc1ccc(CC(=O)O)cc1NC(=O)c1ccc(OC[C@@H]2CN(C)c3ccccc3O2)cc1Cl	
2600	5.7	Cc1ccc(CC(=O)O)cc1NC(=O)c1cc(C)c(OC[C@@H]2CN(C)c3ccccc3O2)cc1C	
